Measured values: ChEMBL document CHEMBL1140348, “5'-Homoneplanocin A inhibits hepatitis B and hepatitis C” (J Med Chem, 2005)

How the values were obtained:
Hepatitis B virus [1] = assay: Effective concentrations at which 10-fold depression of intracellular intermediates of HBV DNA was observed in 2.2.15 Cells; assay type: functional; conditions: HepG2 2.2.15
Outline: (§1)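 Confluent 2.2.15 cells in RPMI1640 with 2% FBS got nine daily doses, with medium and compound refreshed daily; six cultures per concentration on two plates. HBV DNA was quantified by blot hybridization 24 h after the last dose. EC50 and EC90 are the 2-fold and 10-fold depression versus untreated cultures, from linear regression over two to four experiments.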

Hepatitis C virus [2] = assay: Effective concentrations at which 10-fold depression of HCV RNA was observed in AVA5 cells (Huh 7 cells with subgenomic HCV replicon BB7I; assay type: functional, Hepacivirus hominis
Outline: (§2)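 AVA5 cells (Huh7 carrying subgenomic HCV replicon BB7), grown 3 days with G418, then treated without G418 for 3 consecutive days while rapidly dividing, 3 cultures per concentration, fresh compound daily. HCV RNA measured by quantitative blot hybridization 24 h after last dose. EC90 is the concentration giving 10-fold HCV RNA depression vs untreated, by linear regression.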

Hepatitis C virus [3] = assay: Effective concentrations at which 2-fold depression of HCV RNA was observed in AVA5 cells (Huh 7 cells with subgenomic HCV replicon BB7); assay type: functional, organism-based, Hepacivirus hominis
Outline: as §2, with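 “EC50” for “EC90”, “2-fold” for “10-fold”, “regression on all treated cultures.” for “regression.”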

Hepatitis C virus [4] = assay: Selectivity index as the ratio of CC50 and EC50; assay type: functional, Hepacivirus hominis
Outline: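 AVA5 cells (Huh7 carrying the BB7 subgenomic HCV replicon) were grown 3 days with G418, which was then withdrawn. Rapidly dividing cultures, three per concentration, were treated for 3 consecutive days with daily medium renewal. HCV RNA was measured by blot hybridization 24 h after the last dose, with neutral red uptake for toxicity. SI is CC50/EC50, each at 2-fold depression versus untreated cultures.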

Hepatitis B virus [5] = assay: (§3) Effective concentrations at which […] depression of extracellular virion DNA (HBV) was observed in 2.2.15 Cells; assay type: functional, organism-based; conditions: HepG2 2.2.15
Outline: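 Confluent 2.2.15 cells in RPMI1640 with 2% FBS, given nine consecutive daily doses with daily medium change, six cultures per concentration on two plates. HBV DNA measured by quantitative blot hybridization 24 h after last dose. EC is the concentration giving 2-fold (EC50) or 10-fold (EC90) depression vs untreated, by linear regression, 2–4 experiments.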

Hepatitis B virus [6] = assay: Cytotoxic concentration against […] replication in 2.2.15 cell culture; assay type: functional; conditions: HepG2 2.2.15
[7] = Cytotoxic concentration against HCV replication in AVA5 cell culture; assay type: cell-based; conditions: AVA5 cells
Outline: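 AVA5 replicon cells given compound daily for 3 days, without G418. Neutral red uptake (A510) read 24 h after last treatment. CC50 is the concentration giving 2-fold lower dye uptake vs untreated cultures, by linear regression on combined data from all treated cultures.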

Hepatitis B virus [8] = assay: Selectivity index of virion as the ratio of CC50 and EC90; assay type: functional
Outline: (§4)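 The 2.2.15 HBV assay used nine daily doses. HBV DNA was measured by blot hybridization and toxicity by neutral red uptake, both 24 h after the last dose. The index is CC50/EC90, where EC90 is the 10-fold HBV DNA depression and CC50 the 2-fold dye-uptake depression versus untreated cultures.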

Hepatitis B virus [9] = assay: as §3; assay type: functional; conditions: HepG2 2.2.15; outline: as §1
Hepatitis B virus [10] = assay: Selectivity index of intracellular intermediates as the ratio of CC50 and EC90; assay type: functional; outline: as §4
[11] = Cytotoxic concentration against HBV replication in 2.2.15 cell culture; assay type: cell-based, HepG2 2.2.15; conditions: hepatitis b virus, 2.2.15 cells
Outline: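 Confluent 2.2.15 cells in RPMI1640 with 2% FBS received nine consecutive daily doses, with medium and compound renewed daily. Toxicity was read 24 h after the last dose as neutral red uptake (A510), with three cultures per concentration on plates seeded in parallel from the same cell stock. CC50 is the 2-fold depression of dye uptake versus untreated cultures, from linear regression.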

Row | Structure (SMILES) | EC90 (Hepatitis B virus [1]) | EC90 (Hepatitis C virus [2]) | EC50 (Hepatitis C virus [3]) | SI (Hepatitis C virus [4]) | EC50 (Hepatitis B virus [5]) | CC50 (Hepatitis B virus [6]) | CC50 [7] | SI (Hepatitis B virus [8]) | EC90 (Hepatitis B virus [9]) | SI (Hepatitis B virus [10]) | CC50 [11]
1 | Nc1ncnc2c1ncn2[C@@H]1C=C(CCO)[C@@H](O)[C@H]1O | 27 µM | 31 µM | 7.3 µM | 30 | 0.53 µM | 1210 µM | 216 µM | 158 | 7.7 µM | 45 | –
2 | Nc1ccn([C@@H]2CS[C@H](CO)O2)c(=O)n1 (single isomer, unassigned) [LAMIVUDINE] | 0.69 µM | – | – | – | 0.06 µM | – | – | 11630 | 0.17 µM | 3877 | 2680 µM
3 | NC(=O)c1ncn([C@@H]2O[C@H](CO)[C@@H](O)[C@H]2O)n1 [RIBAVIRIN] | – | > 100 µM | > 100 µM | – | – | – | 71 µM | – | – | – | –
